# Screening data deposited in PubChem by several laboratories.
# CHT allo act: CHT positive allosteric modulators, primary screen, cell-based, membrane potential dye, choline EC20. High affinity choline transporter 1 (Homo sapiens), Q9GZV3. CHT-expressing cells; active compounds read high; LV-AA mutant CHT in HEK293 cells. B-score at 10 µM. 310,000 compounds, 0.49% hits;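 active means initial fluorescence not abnormally high and integrated response B-score, plate-corrected, over 3 SD above library mean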
# TNAP inh no acc: human TNAP enzyme inhibitors, primary screen, biochemical, luminescent, no phosphate acceptor, uHTS; purified TNAP, CDP-star luminescence, 30 min; Alkaline phosphatase, tissue-nonspecific isozyme (Homo sapiens), P05186; inhibition, % at 20 µM; 200,000 compounds, 0.26% hits; AID 1012, 2008;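 active means tissue-nonspecific alkaline phosphatase inhibition above about 50% at 20 µM in the single-dose screen, limit read from the data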;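 further: 0% = DMSO negative control and 100% = EDTA positive control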
# TNAP act hiacc: TNAP activators at high phosphate acceptor level, primary screen, biochemical, luminescence, uHTS | purified TNAP, CDP-star luminescence, 1 M DEA, 30 min; active compounds read high; 0 = EDTA background, 1 = DMSO-only activity | activation factor at 20 µM | Alkaline phosphatase, tissue-nonspecific isozyme (Homo sapiens), P05186 | 200,000 tested, under 10 active | AID 1136, 2008;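 active means activation factor at least 2 at 20 µM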
#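 Assay system: human TNAP; Input: enzyme diluted 1/800 final; Reagent: CDP-star luminogenic substrate at 100 µM final; Timing: 30 min, room temperature; Signal: luminescence; Evaluation: TNAP activation factor scaled between EDTA and DMSO control wells.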
# CHT inh: inhibitors of human choline transporter CHT | CHT-expressing cells, membrane potential dye, choline response; active compounds read low | B-score at 10 µM | High affinity choline transporter 1 (Homo sapiens), Q9GZV3 | AID 488975, 2010 | 310,000 compounds, 0.86% hits;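 active means B-score over 3 SD under the library average, and starting fluorescence ratio not unusually high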;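 further: choline stimulus applied at its EC90 after an EC20 pre-addition; B-score computed on integrated fluorescence ratio after choline addition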
# TNAP inh hi DEA: human TNAP enzyme inhibitors, primary screen, biochemical, luminescent, high phosphate acceptor level, uHTS. 200,000 compounds, 0.03% hits. Alkaline phosphatase, tissue-nonspecific isozyme (Homo sapiens), P05186. purified TNAP, CDP-star luminescence, 1 M DEA. inhibition, % at 20 µM. AID 1135, 2008;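 active means over 50% inhibition of tissue-nonspecific alkaline phosphatase at 20 µM in the single-dose screen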;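 further: plate controls were DMSO wells for no effect and EDTA-quenched wells as full inhibition for full effect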
# ABCB6 inh MLPCN: ABCB6 transporter inhibitors, primary screen, K562-ABCB6 cells, flow cytometry, MLPCN library. ATP-binding cassette sub-family B member 6 (Homo sapiens), Q9NP58. K562-ABCB6 porphyrin accumulation, 1 h; active compounds read low. fluorescence ratio to DMSO, % at 10 µM. 360,000 compounds, 0.19% hits. AID 602162, 2011;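 active means fluorescence ratio to DMSO below 75%, the collection mean minus 3 SD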;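 further: signal is porphyrin accumulated inside mitochondria; 100% equals median channel fluorescence of DMSO control wells; lower ratio means ABCB6 inhibition with less porphyrin fluorescence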
# Target sequence (Q9NP58 whole entry, looked up): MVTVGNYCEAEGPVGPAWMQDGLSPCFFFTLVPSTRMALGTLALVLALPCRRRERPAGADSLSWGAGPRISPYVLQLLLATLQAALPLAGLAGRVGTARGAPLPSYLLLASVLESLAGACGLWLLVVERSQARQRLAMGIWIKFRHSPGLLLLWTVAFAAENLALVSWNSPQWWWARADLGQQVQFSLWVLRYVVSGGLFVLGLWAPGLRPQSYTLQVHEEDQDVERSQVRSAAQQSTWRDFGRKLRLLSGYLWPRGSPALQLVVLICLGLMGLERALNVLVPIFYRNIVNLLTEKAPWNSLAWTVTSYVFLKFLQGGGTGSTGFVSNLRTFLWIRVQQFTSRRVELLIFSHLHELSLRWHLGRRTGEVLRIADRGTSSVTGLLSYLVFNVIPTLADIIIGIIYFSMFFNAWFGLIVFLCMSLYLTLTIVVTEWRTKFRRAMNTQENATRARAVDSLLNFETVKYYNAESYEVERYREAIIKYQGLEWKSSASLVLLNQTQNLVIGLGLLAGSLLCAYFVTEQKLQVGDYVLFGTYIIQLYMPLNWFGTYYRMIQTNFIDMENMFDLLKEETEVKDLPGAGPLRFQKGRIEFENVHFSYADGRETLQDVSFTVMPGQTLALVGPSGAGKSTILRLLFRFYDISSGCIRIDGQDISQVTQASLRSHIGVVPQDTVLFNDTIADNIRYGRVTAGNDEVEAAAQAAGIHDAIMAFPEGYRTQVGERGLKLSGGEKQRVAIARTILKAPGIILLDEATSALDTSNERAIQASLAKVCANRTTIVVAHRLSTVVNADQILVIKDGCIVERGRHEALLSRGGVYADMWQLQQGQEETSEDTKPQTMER
# CHT activ conf: CHT activators, confirmation, cell-based, membrane potential dye, duplicate; CHT-expressing cells, membrane potential dye fluorescence (FDSS); % of choline EC20–EC90 response window; HEK293 expressing CHT LV-AA mutant; choline added at its EC20; activation, % at 10 µM; 2,500 compounds, 91% hits; shares compounds with CHT allo act;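 active means primary screen active, with duplicate mean activation above negative control mean plus 3 SD, cut at about 11% in these data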
# HEK293 MP dye: membrane potential response in parental HEK293 cells, counter-screen for CHT activator project, cell-based, membrane potential dye | shares compounds with CHT allo act | membrane potential dye fluorescence (FDSS); measured after EC20 choline addition | ratio readout change at 10 µM, hits read low | 2,500 compounds, 62% hits;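 active means duplicate-averaged ratio beyond 3 SD from buffer wells, up or down, though filed actives are nearly all decreases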
# * = called active by the depositor; i = inactive; . = no result shown. Sampled rows, rich in hits. Any-hit rate of the full collection: about 1.4%.
SMILES,CHT allo act,TNAP inh no acc,TNAP act hiacc,CHT inh,TNAP inh hi DEA,ABCB6 inh MLPCN,CHT activ conf,HEK293 MP dye
O=S1(=O)C=C[C@@H](COCc2ccccc2)N1Cc1ccc(Br)cc1,.,.,.,.,.,97,.,.
N#CC(C#N)=c1ccc2c(c1)NC1(CCCCC1)N=2,6.4*,24,0.7,i,29,115,51*,-64*
COc1ccc(S(=O)(=O)N2CCCCCC2)cc1C(=O)N1CCCC(C(F)(F)F)C1 (configuration not stated),10*,.,.,i,.,90,15*,i
O=C(/C=C/Nc1ccc(Cc2ccc(N/C=C/C(=O)C(F)(F)F)cc2)cc1)C(F)(F)F,i,-2,1,i,-1,106,.,.
O=C(NC1CCCC1)C(c1ccsc1)N(Cc1ccccc1)C(=O)Cc1cccs1 (configuration not stated),6.9*,-6,1,i,-3,93,43*,i
CCOc1ccc(-c2c[n+]3c(n2-c2ccccc2)CCCCC3)cc1,7.2*,-10,1,i,-3,82,15*,i
Cc1ccc(-c2c[n+](CC(=O)c3cccs3)c3n2CCC3)cc1,i,.,.,i,.,101,.,.
COC(=O)[C@@]12CCCCN1[C@H](c1ccc(-c3cccc(Cl)c3)c(OC)c1)[C@H]1C(=O)N(C)C(=O)[C@H]12,i,.,.,i,.,96,.,.
O=C(COc1ccccc1)NCC(c1ccco1)N1CCN(c2ccc(F)cc2)CC1 (configuration not stated),i,.,.,i,.,96,13*,i
Cc1nc(NCCCn2ccnc2)c2ccccc2n1,i,-11,1,i,-4,120,46*,-65*
CC(C)(C)Nc1c2ccccc2nc2ccccc12,i,.,.,i,.,97,37*,-57*
O=S(=O)(Nc1cc2nc3ccccc3nc2n1Cc1ccccc1)c1ccc(Cl)cc1,i,-45,0.9,i,9,141,.,.
O=C(N/N=C/c1cc(Cl)cc([N+](=O)[O-])c1O)C1CC1,i,.,.,i,.,98,.,.
CNc1cc(C)nc(N2CCOCC2)n1,i,.,.,i,.,97,53*,-43*
Cc1c(C)n(Cc2ccccc2)c2ncnc(NN)c12,i,.,.,i,.,96,.,.
O=C(CSc1ccc2nnc(-c3cccnc3)n2n1)N1CCOCC1,7.1*,-10,1,i,-3,97,30*,-26*
CN1CCN(c2nc(-c3cccs3)nc3ccccc23)CC1,i,-3,1.1,i,-5,88,39*,-65*
C/C(=N/NC(=O)c1cnccn1)c1ccncc1,6.4*,-6,1,i,-2,89,49*,-40*
Nc1c2ccccc2nc2ccccc12,i,.,.,i,.,96,.,.
CC1(C)Cc2ccccc2C(COc2ccccc2)=N1,i,.,.,i,.,100,.,.
CC[n+]1c(C)sc2cc(C)ccc21,i,25,1,i,-1,120,68*,-58*
CC(C)CC[n+]1ccccc1/C=C/c1ccc(N(C)C)cc1,12*,.,.,i,.,i,60*,i
Cc1nn2c3ccccc3n(CCN3CCCCC3)c2nc1=O,7.1*,-6,1,i,2,92,39*,-42*
C[C@H](NC(=O)C(c1ccccc1)c1ccccc1)c1ccccc1,7.9*,.,.,i,.,95,6,i
CCN(CC)C(=O)Oc1ccc2oc(=O)cc(-c3cc4cccc(OC)c4o3)c2c1,i,.,.,i,.,91,.,.
SMILES,CHT allo act,TNAP inh no acc,TNAP act hiacc,CHT inh,TNAP inh hi DEA,ABCB6 inh MLPCN,CHT activ conf,HEK293 MP dye
CN(CC(=O)Nc1ccccc1Cl)C(=O)COC(=O)c1ccccc1[N+](=O)[O-],i,.,.,i,.,97,.,.
COC(=O)CCCCCCCCC(O)C[N+]1(C)CCOCC1 (configuration not stated),i,.,.,i,.,100,.,.
COc1ccc(OC)c(-c2nnc(SCC(=O)N3CCCC3)o2)c1,i,.,.,i,.,95,.,.
COC(=O)CCCN1C(=O)NC(c2ccc(-c3ccccc3)cc2)C(C(=O)OCc2ccccc2)=C1C (configuration not stated),.,.,.,.,.,98,.,.
O=c1cc(CN2CCN(CCO)CC2)c2cc3c(cc2o1)CCC3,i,-13,1.1,i,-5,100,46*,-44*
CCOCCn1c(CN2CCN(c3cccc(Cl)c3)CC2)nc2c1c(=O)n(C)c(=O)n2C,i,-12,1.1,i,-6,92,.,.
CCC1CN(C(=O)N2CCC(C(=O)Nc3ccccc3F)CC2)c2ccccc2O1 (configuration not stated),i,.,.,i,.,97,.,.
CC(C)C(=O)n1nc(-c2cccnc2)nc1NCc1cccs1,i,42,1,i,-2,93,.,.
CCN(CC)c1cc(C)c2cc(NC(=O)CNC(C)=O)ccc2n1,6.5*,-16,1.1,i,-9,93,56*,-31*
CN(CC(=O)Nc1ccccc1Br)C(=O)c1ccccc1-c1nc2ccccc2s1,i,.,.,i,.,104,.,.
CC(OC(=O)CNC(=O)c1ccccc1F)C(=O)Nc1nc(-c2ccccc2)cs1 (configuration not stated),i,-6,1.1,i,-6,99,.,.
CCn1cnc2cc(NCc3ccncc3)ccc21,i,-7,1,i,-4,102,49*,-38*
COc1ccc2nc(C)cc(N3CCN(c4ccccc4)CC3)c2c1,i,.,.,i,.,93,.,.
